# Compound activity (PubChem)
# This is a sample that favours compounds with a hit; in the whole collection about 1.8% have one here.
# NOD2-RIPK2 inh: NOD2-RIPK2 binding disruptors in cells, primary screen, fluorescence, CHO cells, BLA complementation. inhibition, % at 4.98 µM. AID 624267, 2012. 0.38% of 360,000 active. Receptor-interacting serine/threonine-protein kinase 2 (Homo sapiens), O43353. CCF4 ratio; in the data active means inhibition above about 21%;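 further: 0% = vehicle only and 100% = reference blocker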
# MC4R barr agon: MC4R agonists recruiting beta-arrestin, primary screen, cell-based, luminescence, agonist arm of biased-ligand search. 0.98% of 360,000 active. activation, % at 8.9 µM. U2OS MC4R beta-arrestin complementation; percent of melanotan II response, DMSO zero. Melanocortin receptor 4 (Homo sapiens), P32245;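 active means activation above a per-plate cutoff, the mean activation of sample wells on that plate plus 3 SD, cut at about 8% in these data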
# Target sequence (P32245 whole entry, looked up): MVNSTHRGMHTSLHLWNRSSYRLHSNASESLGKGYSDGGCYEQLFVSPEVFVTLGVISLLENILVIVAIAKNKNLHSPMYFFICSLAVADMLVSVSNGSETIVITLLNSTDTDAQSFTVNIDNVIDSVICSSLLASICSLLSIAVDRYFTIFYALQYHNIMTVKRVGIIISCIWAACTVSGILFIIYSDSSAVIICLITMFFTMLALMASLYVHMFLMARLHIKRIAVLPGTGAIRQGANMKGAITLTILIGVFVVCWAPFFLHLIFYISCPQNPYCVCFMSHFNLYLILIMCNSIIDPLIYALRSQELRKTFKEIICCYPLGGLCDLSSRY
# MC4R antagonist: MC4R antagonists of cAMP signaling, primary screen, cell-based, TR-FRET, antagonist arm of biased-ligand search. Melanocortin receptor 4 (Homo sapiens), P32245. MC4R-expressing cells, MTII-stimulated cAMP, LANCE TR-FRET. inhibition, % at 6.5 µM. 0.48% of 360,000 active;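 active means inhibition above its plate's cutoff, the mean of tested wells on that plate plus 3 SD, cut at about 29% in these data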;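 further: 0% = Melanotan II alone and 100% = Melanotan II plus saturating MCL0020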
#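 Test system: U2OS cells stably expressing human melanocortin 4 receptor (MC4R); also added: Melanotan II challenge; compound: 6.5 µM single dose; timing: 30-min compound preincubation, 1-h Melanotan II challenge, 1-h detection, room temperature; signal: Eu-cAMP/anti-cAMP TR-FRET, emission 671 nm; repeats: one well per compound, no replicates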
# TLR4-MyD88 BLA: inhibitors of TLR4-MyD88 association in cells, primary screen, cell-based, HeLa CL3-4, BLA complementation, FRET ratio; HeLa CL3-4 TLR4/MyD88 BLA complementation; inhibition, % at 8.4 µM; 0.18% of 200,000 active; AID 861, 2007; in the data active means inhibition above about 25%;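 further: 0% = vehicle and 100% = reference inhibitor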
# TLR9-MyD88 block: inhibitors of TLR9-MyD88 association in cells, primary screen, cell-based, CHO, BLA complementation, fluorescence; CCF4 FRET ratio; inhibition, % at 4.98 µM; 0.21% of 340,000 active; AID 504734, 2011;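 active means inhibition above the mean over all tested compounds plus 3 SD, cut at about 21% in these data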;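 further: 0% = DMSO only wells and 100% = clavulanate BLA inhibitor control wells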
# * hit, by the source's call; / = no result shown.
SMILES,NOD2-RIPK2 inh,MC4R barr agon,MC4R antagonist,TLR4-MyD88 BLA,TLR9-MyD88 block
CCC[C@@H](CNC)NC[C@H](Cc1ccccc1)NCCCCc1ccccc1,2.9,0.4,4.4,/,1.2
CCCCNC(=O)CSc1nc2ccccc2c(=O)n1CC1COc2ccccc2O1 (centres undefined),-12.3,9.4*,6.3,-1.1,1.4
CCc1ccc(Nc2cnn(-c3nc4ccccc4s3)c(=O)c2Cl)cc1,-1.2,8.2*,19.8,-16.9,-2.7
COc1ccc(CNC(=O)/C=C/c2cc3c(cc2Br)OCO3)cc1,-3.4,8.5*,-4.9,0.1,-0.6
CCOC(=O)C1=C(c2ccccc2)NC(=O)NC1c1ccc(O)c(Cl)c1 (centres undefined),4.5,52.2*,8.6,/,-8.1
COc1cc2c(cc1OC)C(c1ccc(-c3cc(Cl)ccc3Cl)o1)=NCC2,-8.9,1.1,-10.1,-1.8,-7.9
Cc1cc2c(cc1C)CSC(c1ccc(O)cc1)SC2,-1.6,8.6*,-4.7,5.2,9.7
C[C@@H]1CN([C@@H](C)CO)C(=O)CCCn2nncc2CO[C@@H]1CN(C)C(=O)Nc1ccccc1C(F)(F)F,1.0,2.5,-1.9,/,-1.8
O=C(Nc1ccccc1F)c1ccc2nc(N3C(=O)CCC3=O)sc2c1,-11.7,0.0,32.8*,-1.6,0.5
O=C(NN=Cc1c(F)c(F)c(F)c(F)c1F)c1ccc(NS(=O)(=O)c2cccs2)cc1,1.1,-2.8,21.9,/,0.5
CCc1ccc(N2C(=O)/C(=C/c3cccs3)N(CC(=O)OC)C2=S)cc1,2.5,9.1*,2.0,-23.5,19.6
CC(=O)C1C=CC(C)(C(=O)O)C2C=C(C)C(=O)C(C)(O)C12 (centres undefined),1.5,-1.7,-1.7,/,-8.2
COc1ccc(C(=O)OCC(=O)NC(=O)NCc2ccccc2)cc1[N+](=O)[O-],10.2,0.1,7.8,/,-10.7
Cc1ccc(CN(C)C(=O)c2c(C)nn(-c3ccccc3)c2C)cc1,-6.3,-0.1,3.2,/,7.3
O=[N+]([O-])c1cc(C(F)(F)F)ccc1Sc1ccccn1,-8.3,8.6*,-4.8,-13.2,-12.0
CCCCCCn1c(SCC(=O)Nc2cc(C)on2)nc2ccccc2c1=O,-9.8,12.3*,9.6,14.4,-5.4
O=S(=O)(NCC1CCC(NS(=O)(=O)c2c(F)cccc2F)CC1)c1ccc2c(c1)OCCO2 (centres undefined),1.0,3.4,1.6,/,2.4
COc1ccc(Cl)cc1NC(=O)c1cc(-c2ccccc2O)n[nH]1,1.8,0.1,1.8,-2.1,-7.7
COc1nc(NCCc2ccc(OC)c(OC)c2)nc(Nc2ccccc2)n1,1.5,-0.3,-7.1,/,4.3
CCOc1ccccc1OCCCC(=O)Nc1cccc(-n2cnnn2)c1C,2.4,0.1,14.6,/,-14.5
NC(=O)c1ccsc1NC(=O)c1ccc(S(=O)(=O)N2CCCc3ccccc32)cc1,-8.9,8.5*,6.5,3.7,2.3
COCCNc1nc(Oc2cccc(NC(C)=O)c2)c2sc(-c3ccccc3)cc2n1,-7.0,9.1*,22.8,/,/
CNC[C@@H](Cc1ccccc1)NC[C@@H](CC1CCCCC1)NCCCc1ccccc1,-4.3,11.5*,0.5,/,-4.7
O=C(Cc1ccccc1)NNC(=O)Nc1ccccc1,-8.2,-0.3,-2.1,11.4,8.9
O=C(COC(=O)c1cccc2ccccc12)Nc1ncc(C(F)(F)F)cc1Cl,-8.6,8.7*,-3.4,-1.6,-2.8
SMILES,NOD2-RIPK2 inh,MC4R barr agon,MC4R antagonist,TLR4-MyD88 BLA,TLR9-MyD88 block
O=C(Nc1cc(Br)ccc1O)C1CC(c2ccccc2Cl)=NO1 (centres undefined),14.4,8.6*,5.2,/,-2.1
Cc1cccc(OCc2nnc(SCC(=O)Nc3ccc(C)c(C)c3)o2)c1,-0.4,8.8*,0.7,-8.6,9.6
Cc1cccc(NS(=O)(=O)c2ccc3nc(-c4ccccc4)[nH]c3c2)c1C,-4.6,9.0*,-0.8,6.7,-3.6
CC1CC(C)CN(S(=O)(=O)c2ccc(Cl)cc2)C1 (centres undefined),-4.2,9.2*,8.1,/,-1.8
CC(C)COC(=O)NC1c2ccccc2Oc2ccccc21,-8.4,10.2*,11.6,/,-9.8
Cc1ccc(C)c(C(C)NC(=S)NCc2ccc(F)cc2)c1 (centres undefined),2.9,8.2*,-3.8,/,-2.9
Cc1cccc(C(=O)Oc2ccccc2/C=N/Nc2ccc([N+](=O)[O-])cc2)c1,1.1,9.2*,8.9,15.3,-9.4
Cc1cc(C)n2c(=O)c3ccc(Cl)cc3nc2c1C#N,-5.6,-1.8,9.1,1.1,-0.1
CCCCCCCCCC[n+]1cccc2c3ccccc3ccc21,10.1,49.2*,-17.2,10.2,6.5
Cc1cc(C)n(-c2ccc(C(=O)OCC(=O)Nc3ccccc3F)cc2)n1,-3.9,-5.7,9.3,/,-5.0
COc1ccccc1CNC(=O)CN(C)CC(=O)Nc1ccc(F)c(F)c1F,0.3,-0.7,9.1,/,-0.2
COc1ccc(/C=C/C(=O)NCc2cn(C)nc2C)cc1COc1ccc(Br)cc1,-0.8,9.1*,8.1,-1.5,1.6
Cc1cccc(-c2n[nH]c(=S)n2C)c1,-7.4,-2.9,-1.0,-0.6,4.9
CC(=O)Nc1cc(-c2cccc(C(=O)NCCO)c2)cn2c(-c3cccc(C(F)(F)F)c3)cnc12,1.1,6.9,4.5,/,/
O=C(NCc1cccnc1)Nc1cccc(Cl)c1Cl,6.8,-1.2,6.2,/,-5.2
C#CCOCCOCCOCCNc1nc(N2CCN(C(=O)CCCCCCCCCCNC(=O)[C@H]([C@@H](C)CC)n3cc(CCCCCN)nn3)CC2)nc(N2CCN(C(=O)CCCCCCCCCCNC(=O)[C@H]([C@@H](C)CC)n3cc(CCCCN=C(N)N)nn3)CC2)n1,68.6*,-1.1,57.4*,/,75.1*
O=C(Nc1ccc(Br)cc1F)c1ccc2nsnc2c1,-2.3,8.8*,2.7,/,8.4
CCOC(=O)c1ccc(/C=C2/C=C(c3ccccc3)N(c3ccc(Cl)c(C(=O)O)c3)C2=O)cc1,-4.8,0.2,9.5,13.9,-10.3
CN(Cc1ccccc1)C(=O)c1ccc(Nc2nc(C(N)Cc3ccccc3)cs2)nc1 (centres undefined),-7.2,1.4,-2.0,/,/
Cc1ccccc1CNC(=O)CN(c1cccc([N+](=O)[O-])c1)S(C)(=O)=O,-13.6,1.5,30.3*,1.4,1.8
CCCCN(CCO)CCCC,-8.3,0.4,8.0,/,3.5
CCC(C)(C)NC(=O)C(c1cccc(OC)c1OC)N(Cc1ccc(OC)cc1)C(=O)CCC(=O)Nc1cc(C)on1 (centres undefined),4.6,0.8,9.2,/,-8.6
O=C1c2cccc3c(N4CCCCC4)ccc(c23)C(=O)N1c1ccc(Cl)cn1,/,/,/,27.5*,/
Nc1nonc1-n1nnc(C(=O)N/N=C/c2ccc3c(c2)OCO3)c1-c1ccccc1,-2.0,-0.7,22.8,/,2.0
